Seven compounds from ChEMBL document CHEMBL4402514, “Norepinephrine-Transporter-Targeted and DNA-Co-Targeted Theranostic Guanidines” (J Med Chem, 2020) can be followed below.

The nature of data set [1]: Drug uptake in human SK-N-SH cells using 125I labelled compound by gamma counting method. The class given is ADME, cell-based.
Data set [2] is described as follows: Half life in human serum incubated up to 24 hrs by HPLC analysis. Type of data set: ADME, cell-free.
Data set [3] in a line: Partition coefficient, logP of compound. Type of data set: physicochemical. The conditions noted are these: octanol/water.
The nature of data set [4]: Stability in human serum assessed as intact compound level after 5 mins by HPLC analysis. The conditions noted are these: read-out: Stability. The class given is ADME, cell-free. In a few lines: (§1)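 Radioiodinated guanidines were incubated in mouse, human or pig serum and analyzed by radio-HPLC on a C18 column at 0.8 mL/min. The gradient was 0–95% CH3CN over 50 min, then 95% for 20 min. Intact compound was fitted to monoexponential degradation to give half-life. Values are average ± std err.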

Data set [5] in a line: Stability in human SK-N-SH cells assessed as parent compound level after 24 hrs by HPLC analysis. Conditions: read-out: Stability; call rule not given here. Type of data set: ADME, cell-based. In a few lines: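 The compound was incubated 24 h in cell culture medium without cells or with SK-N-SH cells. Intact compound and 125IUdR catabolite were quantified by radio-HPLC on a C18 column at 0.8 mL/min, with a 0–95% CH3CN gradient over 50 min and 95% for 20 min.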

A short description of data set [6]: Dissociation constant, pKa of compound. The class given is physicochemical.
The nature of data set [7]: Stability in human serum assessed as intact compound level after 60 mins by HPLC analysis. Type of data set: ADME, cell-free. The conditions noted are these: read-out: Stability. An outline of the steps: as §1
A short description of data set [8]: Drug recovery in mouse N1E-115 cells assessed as [125I]-2'-deoxy-5-iodo-uridine level in nucleus after 24 hrs by gamma counting method relative to control. The class given is ADME, cell-based. Conditions: n1e-115, 24 h, in the assay text read “in DNA” for “in nucleus”. In a few lines: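 N1E-115 murine neuroblastoma cells were incubated 24 h with 125I agent. Subcellular fractions (cytoplasm, nucleus, DNA pellet) were gamma-counted as percentage of recovered 125I.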

The nature of data set [9]: Stability in mouse serum incubated up to 24 hrs by HPLC analysis. The class given is ADME, cell-free.
Data set [10] in a line: Drug uptake in human SK-N-SH cells assessed as level of 125I-incorporation into DNA incubated 1 hr followed by compound washout with non-radioactive medium/PBS and measured after 23 hrs by gamma counting method relative to control. The class given is ADME, cell-based. In a few lines:
(§2)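 SK-N-SH cells exposed to the 125I-labelled guanidine for 1 h, then washed with nonradioactive medium and PBS. Cells were either processed at once (1 h) or given fresh nonradioactive medium and returned to the incubator for 23 h (24 h). Subcellular fractions (cytoplasm, DNA) were counted by γ-counter. Values are mean and SD, n ≥ 3.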

The target in data set [11] is T1, Sodium-dependent noradrenaline transporter (Homo sapiens, UniProt P23975). Briefly: Substrate activity at NET in human SK-N-SH cells assessed as drug uptake per cell at 37 kBq/ml incubated for 1 hr in presence of nonradioactive MIBG at 37 degC by filtration based gamma counting method. Type of data set: ADME.
Data set [12] addresses T1, Sodium-dependent noradrenaline transporter. Briefly: Substrate activity at NET in human SK-N-SH cells assessed as drug uptake per cell at 37 kBq/ml incubated for 1 hr in presence of nonradioactive MIBG at 4 degC by filtration based gamma counting method. Type of data set: ADME.
Data set [13] in a line: Drug uptake in human SK-N-SH cells assessed as level of 125I-incorporation into DNA after 1 hr and followed by compound washout with non-radioactive medium/PBS and measured immediately by gamma counting method relative to control. The class given is ADME, cell-based. In a few lines: as §2
Data set [14] in a line: Stability in mouse serum incubated up to 6 hrs by HPLC analysis. Type of data set: ADME, cell-free.
Data set [15] can be described thus: Drug uptake in human SK-N-SH cells assessed as [125I]-2'-deoxy-5-iodo-uridine level at 38 kBq/mL after 24 hrs by gamma counting method. Type of data set: ADME, cell-based. An outline of the steps:
(§3)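 SK-N-SH cells were exposed to 125I compound at an extracellular 38 kBq/mL for 1 h or continuously for 24 h. Cell-associated 125I was gamma-counted per cell.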

The nature of data set [16]: Drug uptake in human SK-N-SH cells assessed as [125I]-2'-deoxy-5-iodo-uridine level at 38 kBq/mL after 1 hr by gamma counting method. The class given is ADME, cell-based. An outline of the steps:
as §3

Data set [17] can be described thus: Drug uptake in cytoplasm of human SK-N-SH cells at 39.3 +/- 0.3 kBq/mL after 1 hr and followed by compound washout with non-radioactive medium/PBS and measured immediately by gamma counting method relative to control. Type of data set: ADME, subcellular. An outline of the steps: (§4)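 SK-N-SH cells were exposed 1 h to 125I compound (≈39–40 kBq/mL), then washed with nonradioactive medium and PBS. Cells were processed immediately (1 h) or re-incubated in fresh medium for 23 h (24 h). Cytoplasmic, nuclear and DNA fractions were gamma-counted.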

Data set [18] deals with SK-N-SH. Briefly: Anticlonogenic activity against human SK-N-SH cells assessed as number of colonies at 39.3+/- 0.3 kBq/mL after 1 hr by crystal violet staining based assay. The class given is functional. In a few lines: (§5)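 SK-N-SH cells exposed for 1 h to 125I-MIBG (39.3 ± 0.3 kBq/mL extracellular) or IDG (40 ± 0.5 kBq/mL). For the 1 h group, cells were washed with nonradioactive medium and PBS, harvested with trypsin and replated for the clonogenic assay. For the 24 h group, cells were washed, given fresh nonradioactive medium and incubated a further 23 h before plating. Colonies were counted.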

Data set [19] in a line: Drug uptake in cytoplasm of human SK-N-SH cells at 39.3 +/- 0.3 kBq/mL after 24 hrs by gamma counting method relative to control. The class given is ADME, subcellular. An outline of the steps:
as §4

For data set [20], the system named is SK-N-SH. Briefly: Anticlonogenic activity against human SK-N-SH cells assessed as number of colonies at 39.3+/- 0.3 kBq/mL after 24 hr by crystal violet staining based assay. Type of data set: functional. An outline of the steps: as §5
Data set [21] in a line: Ratio of tumor to blood concentration in NCR nu/nu mouse xenografted with human BE(2)-C cells at 0.44 +/- 0.1 MBq administered intratumorally after 24 hrs by gamma counting method. Conditions: tumour, other. The class given is ADME, tissue-based. An outline of the steps:
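Athymic Ncr nu/nu female and male mice bearing subcutaneous BE(2)-C xenografts were given a single intratumoral injection of the 125I-labelled agent. Tumor and tissues were collected at 24 h, 125I was γ-counted, and uptake was expressed as %ID/g. The tumor-to-blood ratio was derived from the %ID/g values.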

Data set [22] in a line: Drug level in tumor of NCR nu/nu mouse xenografted with human BE(2)-C cells at 0.44 +/- 0.1 MBq administered intratumorally after 24 hrs by gamma counting method. Type of data set: ADME, tissue-based, Neoplasm. The conditions noted are these: in vivo, other. An outline of the steps:
(§6)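 Athymic Ncr nu/nu female and male mice bearing subcutaneous BE(2)-C xenografts received intratumor injections of the 125I agent. Tissues, tumor and blood were collected at 24 h and counted for radioactivity, expressed as %ID/g. Tumor-to-blood ratios were derived.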

Data set [23] can be described thus: Drug level in tumor of NCR nu/nu mouse xenografted with human BE(2)-C cells at 0.83 +/- 0.09 MBq administered intratumorally after 24 hrs by gamma counting analysis. The class given is ADME, tissue-based, Neoplasm. The conditions noted are these: in vivo, other. An outline of the steps:
as §6

Data set [24] is described as follows: Drug level in adrenal gland of NCR nu/nu mouse xenografted with human BE(2)-C cells at 0.44 +/- 0.1 MBq administered intratumorally after 24 hrs by gamma counting method. The conditions noted are these: in vivo, other. Type of data set: ADME, tissue-based. In a few lines: as §6

T1 sequence (P23975 whole entry): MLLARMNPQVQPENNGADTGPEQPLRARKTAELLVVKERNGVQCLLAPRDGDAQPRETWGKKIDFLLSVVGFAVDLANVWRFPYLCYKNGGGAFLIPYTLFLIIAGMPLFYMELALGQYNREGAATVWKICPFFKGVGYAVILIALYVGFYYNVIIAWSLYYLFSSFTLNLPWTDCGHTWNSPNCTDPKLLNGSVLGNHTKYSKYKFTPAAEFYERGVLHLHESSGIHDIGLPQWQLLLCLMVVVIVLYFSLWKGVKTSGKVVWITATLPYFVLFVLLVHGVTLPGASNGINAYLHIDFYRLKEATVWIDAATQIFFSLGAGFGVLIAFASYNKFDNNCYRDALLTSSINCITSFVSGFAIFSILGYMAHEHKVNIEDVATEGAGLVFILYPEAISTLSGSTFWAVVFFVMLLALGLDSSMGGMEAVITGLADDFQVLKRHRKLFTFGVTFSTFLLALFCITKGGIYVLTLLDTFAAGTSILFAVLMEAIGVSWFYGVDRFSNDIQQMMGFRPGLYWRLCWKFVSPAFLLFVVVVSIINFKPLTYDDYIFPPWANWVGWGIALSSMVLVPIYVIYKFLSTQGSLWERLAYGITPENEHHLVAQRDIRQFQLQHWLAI

In the case of `N=C(N)NCCCCCC(=O)OC[C@H]1O[C@@H](n2cc([125I])c(=O)[nH]c2=O)C[C@@H]1O`, the Drug uptake result in data set [1] was “Dose-dependent effect and Tde”. In addition, the half-life in data set [2] is 53.4 min. This compound also registered a logP in data set [3] of -0.2. For the same compound, in data set [4], the remaining at 5 min is 77%. In addition, the remaining at 24 h in data set [5] is 30%. Also, the pKa in data set [6] worked out at 12.2. For the same compound, in [7], the remaining at 1 h amounted to 47%. Besides, the Drug recovery in data set [8] is given as more than 99%. Besides, in data set [9], the Stability entry is “Unstable”.
For the compound `CC(C)(C)c1cc(C(C)(C)C)c2c(c1F)COP(=O)(OC[C@H]1O[C@@H](n3cc([125I])c(=O)[nH]c3=O)C[C@@H]1OC(=O)CCCCCNC(=N)N)O2` (some centres undefined), the Drug uptake entry in data set [1] is “Dose-dependent effect and Tde”; in data set [10], 42%; in [11], 1.85 mBq; in data set [12], 0.05 mBq; in data set [13], 14%. This compound showed a half-life in [2] of 900 min. This compound also had a logP in data set [3] of 4.58. The same compound had a pKa in [6] of 12.1. Besides, the Stability entry in [9] is recorded as “Unstable”.
On to `N=C(N)NC[C@H]1O[C@@H](n2cc([125I])c(=O)[nH]c2=O)C[C@@H]1O`, for which the Stability result in data set [14] is on record as “Unstable”. Besides, the values for the Drug uptake in data set [15] and in data set [16] were 0.00054 mBq and 0.00001 mBq, respectively. This compound had a logP in data set [3] of -1.3. The compound also came in with a pKa in [6] of 11.5.
Turning to `N=C(N)NCc1ccc(C(=O)OC[C@H]2O[C@@H](n3cc([125I])c(=O)[nH]c3=O)C[C@@H]2O)cc1`, the Drug uptake entry in data set [1] is “Dose-dependent effect and Tde”. In [2], this compound had a half-life of 45.6 min. In data set [3], this compound displayed a logP of 0.26. The same compound came in with a pKa in data set [6] of 11.9. The Stability entry in data set [9] is reported as “Unstable”.
Turning to `N=C(N)NCc1cccc(I)c1` [IOBENGUANE], the logP in data set [3] was 1.63. This compound also gave a pKa in [6] of 11.8.
Turning to `N=C(N)NCCC(=O)OC[C@H]1O[C@@H](n2cc([125I])c(=O)[nH]c2=O)C[C@@H]1O`, the Drug uptake result in data set [1] was “Dose-dependent effect and Tde”. This compound also had a half-life in data set [2] of 23.4 min. In addition, in [3], the logP is -1.48. The compound further showed a pKa in data set [6] of 11.9. Further, the Stability entry in data set [9] is “Unstable”.
Turning to `N=C(N)NCc1cccc([125I])c1`, the Drug uptake stood at 87% in [17]; 74% in data set [19]; 1.85 % ID/g in data set [22]; 1.85 % ID/g in [23]; 4.64 % ID/g in data set [24]. Moreover, the Activity with SK-N-SH [18] is reported as 229; with SK-N-SH [20] it was 250. The Ratio in data set [21] is listed as 19. In addition, the Drug recovery in data set [8] turned out to be 0%.
